Consider two compounds from publication PMC9398166 (Molecular Cancer Therapeutics, 2021).

Data set [1] concerns ALK(G1202R). Particulars: cited from earlier work.
The nature of data set [2]: Free. Particulars: SCID/beige, mouse, plasma, oral, 5 mg/kg. Type of data set: in vivo, mice.
For data set [3] the following is noted: ref FDA label; cited from earlier work.
For data set [4] the following is noted: patients; ref FDA label; cited from earlier work.
The target in data set [5] is EML4-ALK G1202R/L1196M fusion phosphorylation (Homo sapiens, UniProt Q9HC35+Q9UM73, G1202R/L1196M). The data set can be described thus: Pharmacokinetic/pharmacodynamic analysis of phospho-ALK. Particulars: mouse, read-out: phosphorylation inhibition of EML4-ALK G1202R/L1196M fusion. The data set is classed as in vivo, mice.
Experiment in data set [6]: as above
Type of data set: in vivo, mice. The note with it: SCID/beige, mouse, plasma, oral.

The nature of data set [7]: Pharmacokinetics and brain distribution after repeat oral administration. The note with it: male Sprague Dawley rats; single oral administration. The data set is classed as in vivo. In short, it runs like this: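 Male Sprague Dawley rats received 10 mg/kg orally once daily for 7 consecutive days. Plasma concentration profiles were determined on days 1 and 7. On day 7, terminal samples of plasma, cerebrospinal fluid and brain tissue were collected 1, 4 and 24 h postdose and analyzed by LC/MS-MS. Brain tissue levels were compared with plasma levels.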

Consider `C[C@H]1Oc2cc(cnc2N)-c2c(nn(C)c2C#N)CN(C)C(=O)c2ccc(F)cc21` [Lorlatinib, lorlatinib], for which the “unbound exposure necessary for maximum antitumor efficacy” value in data set [1] (preclinical ALK(G1202R) xenograft model) is reported as […]. In addition, the EC90 (as a rule, the concentration needed for an effect of 90%) in data set [1] (read-out: EC90 unbound exposure for inhibition of ALK(G1202R) phosphorylation, preclinical xenograft model) was […]. In data set [2], this compound showed a concentration at 12 h of 358 nM. In data set [3], the plasma protein binding is given as 66%. Moreover, in data set [4], the “AUC0–24h” value was 5650 ng·h/mL and the Cave unbound exposure result is reported as “approximately 155 nmol/L”.
As to `CC1(C)COc2ccc(F)cc2CN2c3nc4c(cnn4cc3OC[C@H]2C(F)F)C(=O)N1` [TPX-0131, (4S)-4-(difluoromethyl)-8-fluoro-13,13-dimethyl-3,4,13,14-tetrahydro-6H-18,1-(metheno)[1,4]oxazino[3,4-i]pyrazolo[4,3-f][1,4,8,10]benzoxatriazacyclotridecin-15(12H)-one], in data set [5], the inhibition at 0.0195 µM is greater than 90%. Further, the concentration at 2 h in data set [6] amounted to 19.5 nM. In data set [7], the absorption result is on record as “rapid absorption” and the elimination half-life entry is “long elimination half-life”.
